The source made the active and inactive calls. The calls are words filed in the database; no cut-off is given here.
Experiments:
RT-112 [1] = assay: Growth inhibition of human RT112 cells at 1000 uM measured after 15 to 60 mins by Celltiter-Glo luminescent cell viability assay relative to control; type: functional; conditions: read-out: GI
Summary of the method: (§1)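 Cells seeded 10000/well, 24 h, then exposed in ATCC-recommended medium to 62.5–2000 μM (two-fold steps) or vehicle for the set time (5–60 min), then normal medium. After 24 h, plates equilibrated 30 min at room temperature, CellTiter-Glo added, 2 min at room temperature, luminescence read. Survival relative to vehicle control; quadruplicate.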

RT-112 [2] = assay: Growth inhibition of human RT112 cells at 500 uM by Celltiter-Glo luminescent cell viability assay; type: functional, cell-based; conditions: TDE = time-dependent effect; summary of the method: as §1
TCC-SUP = assay: Growth inhibition of human TCCSUP cells measured after 1 hr by Celltiter-Glo luminescent cell viability assay; type: functional; summary of the method: as §1
[3] = Solubility of compound in water; type: physicochemical
CCRF-CEM = assay: Growth inhibition of human CCRF-CEM cells assessed as growth percent at 10 uM incubated for 48 hrs by sulforhodamine B assay relative to control; type: functional; conditions: read-out: Activity
HL-60(TB) = assay: Growth inhibition of human HL-60(TB) cells assessed as growth percent at 10 uM incubated for 48 hrs by sulforhodamine B assay relative to control; type: functional; conditions: HL-60, 48 h, read-out: Activity
K562 = assay: Growth inhibition of human K562 cells assessed as growth percent at 10 uM incubated for 48 hrs by sulforhodamine B assay relative to control; type: functional; conditions: K562, 48 h, read-out: Activity
A549 = assay: Growth inhibition of human A549/ATCC cells assessed as growth percent at 10 uM incubated for 48 hrs by sulforhodamine B assay relative to control; type: functional; conditions: A549, 48 h, read-out: Activity
HOP-62 = assay: Growth inhibition of human HOP62 cells assessed as growth percent at 10 uM incubated for 48 hrs by sulforhodamine B assay relative to control; type: functional; conditions: HOP-62, 48 h, read-out: Activity
NCI-H226 = assay: Growth inhibition of human NCI-H226 cells assessed as growth percent at 10 uM incubated for 48 hrs by sulforhodamine B assay relative to control; type: functional; conditions: NCI-H226, 48 h, read-out: Activity
HCC 2998 = assay: Growth inhibition of human HCC2998 cells assessed as growth percent at 10 uM incubated for 48 hrs by sulforhodamine B assay relative to control; type: functional; conditions: HCC 2998, 48 h, read-out: Activity
SNB-19 = assay: Growth inhibition of human SNB19 cells assessed as growth percent at 10 uM incubated for 48 hrs by sulforhodamine B assay relative to control; type: functional; conditions: SNB-19, 48 h, read-out: Activity
Malme-3M = assay: Growth inhibition of human MALME-3M cells assessed as growth percent at 10 uM incubated for 48 hrs by sulforhodamine B assay relative to control; type: functional; conditions: read-out: Activity
OVCAR-4 = assay: Growth inhibition of human OVCAR4 cells assessed as growth percent at 10 uM incubated for 48 hrs by sulforhodamine B assay relative to control; type: functional; conditions: OVCAR-4, 48 h, read-out: Activity
OVCAR-5 = assay: Growth inhibition of human OVCAR5 cells assessed as growth percent at 10 uM incubated for 48 hrs by sulforhodamine B assay relative to control; type: functional; conditions: OVCAR-5, 48 h, read-out: Activity
PC-3 = assay: Growth inhibition of human PC3 cells assessed as growth percent at 10 uM incubated for 48 hrs by sulforhodamine B assay relative to control; type: functional; conditions: PC-3, 48 h, read-out: Activity
DU-145 = assay: Growth inhibition of human DU145 cells assessed as growth percent at 10 uM incubated for 48 hrs by sulforhodamine B assay relative to control; type: functional; conditions: DU-145, 48 h, read-out: Activity
J82 = assay: Anticlonogenic activity against human J82 cells assessed as decrease in colony formation at 250 to 500 uM incubated for 1 hr measured after culturing in normal medium for 10 days by crystal violet staining assay; type: functional, cell-based
Summary of the method: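 Cells seeded at 500/well, treated 24 h later with 250 or 500 μM drug or vehicle for 1 h. Cells were then grown in normal media for 10 days, stained with 0.5% crystal violet in 20% MeOH/water at 4 °C for 5 min, washed, dried and imaged. Run in triplicate.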

UMUC3 = assay: Cell cycle arrest in human UM-UC-3 cells assessed as increase in cell accumulation at sub-G1 phase at 250 to 500 uM incubated for 1 hr measured after culturing in normal medium for 24 hrs by propidium iodide/RNase staining based FACScan flow cytometry analysis; type: functional
Summary of the method: (§2)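 Seeded at 300,000 cells/well in triplicate per treatment; 24 h later exposed to 250 or 500 μM or vehicle for 1 h. After 24 h in normal media, media plus cells were collected, washed, fixed in cold 70% ethanol (4 °C, 30 min), treated with phosphate citric acid buffer, stained with PI/RNase and gated for sub-G1 by flow cytometry.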

RT-112 [4] = assay: Cell cycle arrest in human RT112 cells assessed as increase in cell accumulation at sub-G1 phase at 250 uM incubated for 1 hr measured after culturing in normal medium for 24 hrs by propidium iodide/RNase staining based FACScan flow cytometry analysis; type: functional; summary of the method: as §2
RT-112 [5] = assay: Induction of apoptosis in human RT112 cells assessed as increase in caspase 9 cleavage at 250 uM incubated for 1 hr and measured immediately after treatment by Western blot analysis; type: functional, cell-based
Summary of the method: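 RT112 seeded 300,000/well; after 24 h, 250 or 500 μM or vehicle. Cells plus floating debris harvested immediately or 24 h after treatment, lysed in RIPA with protease inhibitors. About 30 μg protein heated 10 min at 95 °C with DTT, run on SDS-PAGE. Immunoblotted for PARP and caspase 9, Ran as loading control, ECL detection.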

RT-112 [6] = assay: Mito-toxicity in mitochondria isolated from human RT112 cells assessed as increase in cytochrome C release at 200 uM incubated for 1 hr and measured after 4 hrs incubation in preservative buffer by Western blot analysis; type: functional
Summary of the method: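 Mitochondria isolated from 20 million RT112 cells with a kit. Exposed to 200 μM, 100 μM CCCP or 10% DMSO for 1 h at 37 °C, then kept in mitochondria preservative buffer at 37 °C. Spun after 1 h and 4 h into supernatant and pellet; pellet lysed. Cytochrome c in each fraction detected by western blot.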

Mus musculus = assay: Antitumor activity against anesthetized BBN-induced bladder tumor mouse model assessed as increase in cleaved caspase 3 level in hyperplasia region at 1500 uM administered via intravesical instillation treated for 1 hr administered as 2 doses at 24 hrs interval and measured at 24 hrs after final treatment by hematoxylin and eosin staining based immunohistochemical analysis; type: functional, organism-based
[7] = Toxicity in anesthetized female mouse model assessed as inflammation at 750 to 1500 uM administered via intravesical instillation after bladder evacuation treated for 1 hr followed by repetition of the treatment after 24 hrs and measured at 24 hrs after final treatment; conditions: in vivo, other
Summary of the method: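 Female mice anesthetized, 1–3% isoflurane. Bladder evacuated, then 100 μL of 750 or 1500 μM in 10% DMSO/PBS (or vehicle) instilled by 24G angiocatheter. Catheter left in place for a 1 h dwell. Repeated after 24 h; mice sacrificed 24 h after final dose. Bladder histology read for urothelial height and layers.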

With `[Br-].[Br-].c1ccc([P+](CCCc2n(Cc3ccc4ccccc4c3)c3ccccc3[n+]2Cc2ccc3ccccc3c2)(c2ccccc2)c2ccccc2)cc1` as the compound, how does the inhibition of growth at 1000 µM (RT-112 [1]) read?
Its inhibition of growth at 1000 µM is 100%.

What about the “growth inhibition (GI)” value (RT-112 [2]) of the same compound?
Its value is “Tde”.

And the GI50 (TCC-SUP)?
Its GI50 is 240 µM.

What about the solubility [3] of the same compound?
Its solubility is 8000 µg/mL.

What about the growth at 10 µM (CCRF-CEM) of the same compound?
Its growth at 10 µM is 43.1%.

And the growth at 10 µM (HL-60(TB))?
Its growth at 10 µM is 22.6%.

What about the growth at 10 µM (K562) of the same compound?
The growth at 10 µM was 23.7%.

And the growth at 10 µM (A549)?
The growth at 10 µM was 80.2%.

And the growth at 10 µM (HOP-62)?
The growth at 10 µM was 61.6%.

And the growth at 10 µM (NCI-H226)?
The growth at 10 µM was 83.5%.

And the growth at 10 µM (HCC 2998)?
The growth at 10 µM was 53.9%.

What about the growth at 10 µM (SNB-19) of the same compound?
The growth at 10 µM was 38.5%.

And the growth at 10 µM (Malme-3M)?
The growth at 10 µM was 65.2%.

What about the growth at 10 µM (OVCAR-4) of the same compound?
The growth at 10 µM was 74.4%.

What about the growth at 10 µM (OVCAR-5) of the same compound?
Its growth at 10 µM is 60.1%.

And the growth at 10 µM (PC-3)?
The growth at 10 µM was 67.5%.

And the growth at 10 µM (DU-145)?
The growth at 10 µM was 82.1%.

And the inhibition (J82)?
Its inhibition is “Active”.

What about the Activity (UMUC3) of the same compound?
Its Activity is “Active”.

What about the Activity (RT-112 [4]) of the same compound?
Its Activity is “Active”.

What about the Activity (RT-112 [5]) of the same compound?
Its Activity is “Active”.

What about the Activity (RT-112 [6]) of the same compound?
Its Activity is “Active”.

What about the Activity (Mus musculus) of the same compound?
The Activity was “Active”.

And the Activity [7]?
Its Activity is “Non-Toxic”.

— ChEMBL document CHEMBL4312027, “Synthesis, characterization, and biological activity of a triphenylphosphonium-containing imidazolium salt against select bladder cancer cell lines” (Eur J Med Chem, 2020)
